In the library only some 1.1% were active in any assay of this set; here they are far more common.
Vif imaging: inhibitors of HIV Vif; HEK293T cells, Vif self-association by quenched fluorescence, imaging, 24 h; inhibition, % at 7.49 µM; 340,000 compounds, 0.35% hits; AID 602346; in the data active = inhibition above about 50%, passing the limit was not always enough; inconclusive = no clear call, values can overlap the other calls; inactive = below about 31%
NR2E3 ag-1: human photoreceptor-specific nuclear receptor agonism. Q9Y5X4. CHO-S Gal4-NCOR/VP16-NR2E3 two-hybrid, luciferase. inhibition of corepressor binding, % at 3.98 µM. 360,000 compounds, 0.35% hits. AID 602229;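 active = inhibition above the mean of all tested compounds plus 3 SD, cut at about 70% in these data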;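 note: 0% = DMSO with NR2E3 transfected cells and 100% = cells lacking NR2E3 construct; higher means lower luciferase signal from less NR2E3 corepressor binding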
Target sequence (Q9Y5X4 whole entry, looked up, the tested form may be a part): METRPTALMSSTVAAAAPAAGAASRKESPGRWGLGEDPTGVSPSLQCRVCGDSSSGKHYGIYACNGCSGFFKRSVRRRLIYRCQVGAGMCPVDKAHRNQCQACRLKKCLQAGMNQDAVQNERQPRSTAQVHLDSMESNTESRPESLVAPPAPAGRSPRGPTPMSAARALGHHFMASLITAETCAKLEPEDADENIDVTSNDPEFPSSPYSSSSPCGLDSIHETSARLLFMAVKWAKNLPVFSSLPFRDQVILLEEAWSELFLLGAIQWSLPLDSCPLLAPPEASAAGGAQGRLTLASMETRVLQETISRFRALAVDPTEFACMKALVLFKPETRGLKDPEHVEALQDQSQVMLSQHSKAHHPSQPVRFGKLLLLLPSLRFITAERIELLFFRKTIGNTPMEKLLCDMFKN
NR2E3 ag-2: NR2E3 (human) agonism. Q9Y5X4. GST-NR2E3/biotin-RetCOR TR-FRET, 1536-well. inhibition of corepressor binding, % at 4.78 µM. 320,000 compounds, 0.12% hits;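 active = percent inhibition above the cutoff of mean plus 3 SD of all tested compounds, set per screening campaign, cut at about 20% in these data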;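 note: 0% = DMSO wells and 100% = biotin wells as full block of FRET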
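Material – GST-tagged NR2E3 plus biotinylated RetCOR corepressor · Quantity – NR2E3 fusion 1.35 nM · Times – 5 h incubation at 4 °C · Medium – pH 7.5 Tris-based buffer · Technique – TR-FRET, Eu(K)-anti-GST donor, streptavidin-D2 acceptor, ex 340, em 617/671 nm · Benchmarks – high control biotin, low control 0.6% DMSO · Format – 1536-well plates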
MT1-MMP act inh: blocks activation of human MT1-MMP. HT1080 RFP-PRO-GFP cells, GFP/RFP ratio fluorescence, overnight; percent of plate control window, DMSO zero. 360,000 compounds, 0.061% hits. GFP/RFP ratio change, % at 20 µM. AID 651647;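 active = GFP/RFP ratio change of at least 30% with cell ATP level not reduced by more than half and red fluorescence within 50% of control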
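Material: RFP-PRO-GFP reporter HT1080 cells. Dosing: single-point 20 µM compound, 1% DMSO. Controls: DMSO and RFP-L50D-GFP cell wells. Timing: cells overnight before dosing, compound overnight, 37 °C, 5% CO2. Measure: GFP/RFP fluorescence ratio.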
HCV core dimer: HCV core protein dimerization inhibition; TR-FRET GST/Flag-core106 dimerization, 1536-well; AID 1899; 300,000 compounds, 0.33% hits; inhibition, % at 5 µM;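 active = inhibition above the mean of all tested compounds plus 3 SD, set per screening campaign, cut at about 45% in these data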
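Material: Tagged HCV core106 pair (GST and Flag) | Amount: GST-core106 13.5 nM, Flag-core106 17 nM | Medium: KF-containing HEPES buffer, pH 7.45, DTT, CHAPS, BSA | Reagent: Eu donor and XL665 acceptor anti-tag antibodies | Schedule: 4 h at 22.5 °C | Technique: Time-resolved FRET, ex 340 nm, em 617 and 671 nm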
DAGLB inh: blocks human DAGLB lipase activity; HEK293T DAGLB membrane lysate, EnzChek fluorogenic substrate; inhibition, % at 5.17 µM; 340,000 compounds, 0.059% hits; in the data active = inhibition above about 34%;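 note: 0% = enzyme with vehicle and 100% = wells lacking enzyme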
DAGLB confirm: DAGLB (human) inhibition, confirmation screen; 190 compounds, 73% hits; shares compounds with DAGLB inh; inhibition, % at 5.17 µM; HEK293T DAGLB membrane lysate, EnzChek fluorogenic substrate;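 active = mean inhibition over triplicate wells above a set limit taken from the primary lipase screen, cut at about 34% in these data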;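 note: 0% = DAGLB with DMSO and 100% = wells lacking DAGLB enzyme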
An asterisk follows results filed as active.

How did COc1ccccc1/C=N\Nc1ccccc1[N+](=O)[O-] do in these assays?
Vif imaging: 6; NR2E3 ag-1: -109; NR2E3 ag-2: -1; MT1-MMP act inh: 9; HCV core dimer: -11; DAGLB inh: 35*; DAGLB confirm: 37*

Results for CCOC(=O)C(C)Sc1nc(-c2ccccn2)ncc1OC (stereo unspecified) ?
Vif imaging: 1; NR2E3 ag-1: 44; NR2E3 ag-2: -4; MT1-MMP act inh: 9; HCV core dimer: -4; DAGLB inh: -3

What do the screens show for `Cc1cc(C)cc(NC(=O)CC2Oc3ccc(C)cc3NC2=O)c1` (stereo unspecified)?
Vif imaging: -2; NR2E3 ag-1: -10; NR2E3 ag-2: -1; MT1-MMP act inh: 5; HCV core dimer: -5; DAGLB inh: 0

How did O=C1C(NS(=O)(=O)c2cccs2)=C(N2CCN(c3cccc(Cl)c3)CC2)C(=O)c2ccccc21 do in these assays?
Vif imaging: -5; NR2E3 ag-1: -17; NR2E3 ag-2: -2; MT1-MMP act inh: 6; HCV core dimer: 37; DAGLB inh: 41*; DAGLB confirm: 42*

How did Cc1coc2c1C(=O)C(=O)c1c-2ccc2c1CCCC2(C)C do in these assays?
Vif imaging: -5; NR2E3 ag-1: -14; NR2E3 ag-2: -1; MT1-MMP act inh: 9; HCV core dimer: 3; DAGLB inh: 53*; DAGLB confirm: 58*

What do the screens show for `Cc1cc(N=Nc2ccccc2)c(NCC(O)C(O)C(O)CO)cc1C` (stereo unspecified)?
Vif imaging: 6; NR2E3 ag-1: -55; NR2E3 ag-2: 2; MT1-MMP act inh: 22; HCV core dimer: -28; DAGLB inh: 45*; DAGLB confirm: 43*

What do the screens show for `CCOC(=O)C1CCN(c2c(NCCCN(CC)c3ccccc3)c(=O)c2=O)CC1`?
Vif imaging: -7; NR2E3 ag-1: -1; NR2E3 ag-2: -1; MT1-MMP act inh: -5; HCV core dimer: -2; DAGLB inh: -1

How did O=[N+]([O-])c1ccc(N2CCN(c3ccc(F)cc3)CC2)cc1 do in these assays?
Vif imaging: 0; NR2E3 ag-1: -30; NR2E3 ag-2: 0; MT1-MMP act inh: 22; HCV core dimer: 3; DAGLB inh: 55*; DAGLB confirm: 99*

What do the screens show for `O=c1cc(-c2ccccc2Cl)oc2c(NS(=O)(=O)c3cc(Cl)cc(Cl)c3O)ccc(O)c12`?
NR2E3 ag-1: -20; NR2E3 ag-2: 4; MT1-MMP act inh: -42; HCV core dimer: 22; DAGLB inh: 41*; DAGLB confirm: 38*

What do the screens show for `CN(C)c1ccc(N=Nc2ccc(S(=O)(=O)O)cc2)c2ccccc12`?
Vif imaging: -4; NR2E3 ag-1: 2; NR2E3 ag-2: 0; MT1-MMP act inh: 18; HCV core dimer: -13; DAGLB inh: 48*; DAGLB confirm: 52*

What do the screens show for `COc1ccc(N/C=C2\C(=O)CCc3c2oc2cc(Cl)c(O)c(Cl)c32)cc1`?
Vif imaging: -4; NR2E3 ag-1: -11; NR2E3 ag-2: 7; MT1-MMP act inh: -12; HCV core dimer: 5; DAGLB inh: 36*; DAGLB confirm: 38*

Results for NS(=O)(=O)c1ccc(NC(=O)c2ccc(S(=O)(=O)N3CCOCC3)o2)cc1 ?
Vif imaging: 1; NR2E3 ag-1: -25; NR2E3 ag-2: 1; MT1-MMP act inh: 4; HCV core dimer: 2

How did O=C(O)c1cc(S(=O)(=O)Nc2cc(Cl)ccc2Oc2ccccc2)ccc1O do in these assays?
NR2E3 ag-1: 18; NR2E3 ag-2: 1; MT1-MMP act inh: -3; DAGLB inh: 39*; DAGLB confirm: 38*

What do the screens show for `COc1cc(N=Nc2ccc(Br)cc2)cc(C=O)c1O`?
Vif imaging: -4; NR2E3 ag-1: 15; MT1-MMP act inh: 29; DAGLB inh: 38*; DAGLB confirm: 28

What do the screens show for `NC(=O)NOCc1ccccc1F`?
Vif imaging: -3; NR2E3 ag-1: -12; NR2E3 ag-2: 2; MT1-MMP act inh: 0; HCV core dimer: -4

What do the screens show for `O=C1S/C(=C\c2ccc(O)c([N+](=O)[O-])c2)C(=O)N1c1ccccc1Cl`?
Vif imaging: -14; NR2E3 ag-1: 28; NR2E3 ag-2: 4; MT1-MMP act inh: 9; HCV core dimer: 5; DAGLB inh: 36*; DAGLB confirm: 45*

How did O=C(N/N=C\c1cn(-c2ccccc2)nc1-c1ccccc1)c1ccc(Br)o1 do in these assays?
Vif imaging: -4; NR2E3 ag-1: -60; NR2E3 ag-2: 1; MT1-MMP act inh: -5; HCV core dimer: 25; DAGLB inh: -2

How did COc1ccc(OC)c(NC(=O)CSc2nnc(CNC(=O)c3ccccc3F)o2)c1 do in these assays?
Vif imaging: 0; NR2E3 ag-1: -9; NR2E3 ag-2: 1; MT1-MMP act inh: -1; HCV core dimer: -15; DAGLB inh: 36*; DAGLB confirm: -6

What do the screens show for `Cc1nc(SCCc2nc3ccccc3[nH]2)c2oc3ccccc3c2n1`?
Vif imaging: 12; NR2E3 ag-1: 12; MT1-MMP act inh: 5; DAGLB inh: 1

How did Cc1cc(C)cc(-n2ncc3c2CCCC3NC(=O)C2(C(N)=O)CC2)c1 (stereo unspecified) do in these assays?
Vif imaging: -13; NR2E3 ag-1: 12; NR2E3 ag-2: -1; MT1-MMP act inh: 4; HCV core dimer: -6; DAGLB inh: 2

How did COC(=O)c1ccccc1NCc1cc(=O)oc2cc(O)c(O)cc12 do in these assays?
Vif imaging: -4; NR2E3 ag-1: -26; NR2E3 ag-2: 1; MT1-MMP act inh: -1; HCV core dimer: 12; DAGLB inh: 48*; DAGLB confirm: 34*

Results for CN(C)Cc1c(-c2ccc(Cl)cc2)nc2ccc(Cl)cn12 ?
Vif imaging: 8; NR2E3 ag-1: -23; NR2E3 ag-2: -3; MT1-MMP act inh: -3; HCV core dimer: 2; DAGLB inh: -7

How did COc1cccc(C2C(C#N)=C(N)N(N(C)C)C3=C2C(=O)CC(C)(C)C3)c1OC (stereo unspecified) do in these assays?
Vif imaging: 1; NR2E3 ag-1: 20; NR2E3 ag-2: 0; MT1-MMP act inh: 2; HCV core dimer: -6; DAGLB inh: 0

How did CCOC(=O)c1c(C)[nH]c(=S)c(C#N)c1-c1ccc(OC)cc1 do in these assays?
Vif imaging: 2; NR2E3 ag-1: 0; NR2E3 ag-2: 14; MT1-MMP act inh: -26; HCV core dimer: 17; DAGLB inh: -1

Assay outcomes as filed in PubChem BioAssay.
